Assay [1] relates to Mus musculus. The assay can be described thus: Antitumor activity against leukemia P388 cell line in mice was determined at 12.5 mg/kg intraperitoneal dose. Type of assay: functional. The procedure, abridged:
(§1)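 Mice bearing leukemia P388, dosed intraperitoneally; activity read out as % T/C.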

Assay [2] deals with Mus musculus. The experiment in a line: Antitumor activity against leukemia P388 cell line in mice was determined at 3.1 mg/kg intraperitoneal dose. Type of assay: functional. The procedure, abridged: as §1
The subject of assay [3] is Mus musculus. The assay can be described thus: Antitumor activity against leukemia P388 cell line in mice was determined at 6.3 mg/kg intraperitoneal dose. Type of assay: functional. The procedure, abridged: as §1
Assay [4] in a line: Antitumor activity was determined by the ability to inhibit KB cell growth. The note with it: Homo sapiens. Type of assay: functional, cell-based. The procedure, abridged:
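KB cell growth inhibition, reported as IC50 in μg/mL.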

The test system of assay [5] is Mus musculus. The experiment in a line: Antitumor activity against leukemia P388 cell line in mice was determined at 10 mg/kg intraperitoneal dose. Type of assay: functional. The procedure, abridged:
as §1

Assay [6] relates to Mus musculus. The assay can be described thus: Antitumor activity against leukemia P388 cell line in mice was determined at 400 mg/kg intraperitoneal dose; IA means inactive. The class given is functional, organism-based. Set-up: dose 400 mg/kg. The essentials: as §1
Assay [7] concerns Mus musculus. The assay can be described thus: Antitumor activity against leukemia P388 cell line in mice was determined at 100 mg/kg intraperitoneal dose. The class given is functional. The procedure, abridged:
as §1

For assay [8], the system named is Mus musculus. The assay can be described thus: Antitumor activity against leukemia P388 cell line in mice was determined at 400 mg/kg intraperitoneal dose. Type of assay: functional. The essentials: as §1
In assay [9] the test system is Mus musculus. The experiment in a line: Antitumor activity against leukemia P388 cell line in mice was determined at 25 mg/kg intraperitoneal dose. The class given is functional. The essentials:
as §1

Assay [10] has as its system Mus musculus. The assay can be described thus: Antitumor activity against leukemia P388 cell line in mice was determined at 50 mg/kg intraperitoneal dose. The class given is functional. The essentials: as §1
In assay [11] the test system is Mus musculus. The assay can be described thus: Antitumor activity against leukemia P388 cell line in mice was determined at 2.5 mg/kg intraperitoneal dose. The class given is functional. The procedure, abridged:
as §1

Assay [12] has as its system Mus musculus. The experiment in a line: Antitumor activity against leukemia P388 cell line in mice was determined at 20 mg/kg intraperitoneal dose. Type of assay: functional. The essentials: as §1
In assay [13] the test system is Mus musculus. The experiment in a line: Antitumor activity against leukemia P388 cell line in mice was determined at 40 mg/kg intraperitoneal dose. The class given is functional. The essentials: as §1

≈ marks a conversion by molar mass, not a printed value. Calls of active or inactive are those of the source. The calls are words filed in the database; no cut-off is given here. Where only a bound is given, the exact number is not on record here.

For the molecule `COc1ccc(C(c2ccc3cccnc3c2O)c2ccc3cccnc3c2O)cc1`, the T/C – broadly, the result in the treated group divided by that in the control group, in per cent – was 164% in assay [1], 111% in assay [2] and 128% in [3]. For the same molecule, the IC50 – broadly, the concentration at which inhibition is half-maximal – in [4] is under 0.3 µg/mL.

`COc1ccc(C(c2ccc(C(C)C)cc(=O)c2O)c2ccc(C(C)C)cc(=O)c2O)cc1` registered a T/C in [5] of 170%. The molecule further showed an IC50 in [4] of under 0.3 µg/mL.

Take `COc1ccc(C(c2c(O)ccc3ncccc23)c2c(O)ccc3ncccc23)cc1`: in assay [6], the T/C result was “inactive”. The molecule also came in with an IC50 in assay [4] of 17 µg/mL (≈ 41.6 µM).

In the case of `CCOC(c1ccc(OC)cc1)c1c(O)ccc2ncccc12` (centres undefined), the T/C result in assay [6] is “inactive”. In [4], this molecule registered an IC50 of 44 µg/mL (≈ 142 µM).

Regarding `CC(C)c1ccc(C2OCCc3ccccc32)c(O)c(=O)c1` (centres undefined), the T/C in [7] is reported as 112%.

Turning to `CCOC(c1ccc(OC)cc1)c1ccc2cccnc2c1O` (centres undefined), the T/C is given as 112% in assay [7] and 129% in [8]. Further, the IC50 in assay [4] is 0.8 µg/mL (≈ 2.59 µM).

On to `CCOC(c1ccccc1)c1ccc(C(C)C)cc(=O)c1O` (centres undefined), for which the T/C result in assay [6] is “inactive”. The IC50 in assay [4] was under 0.3 µg/mL.

With `COc1ccc(C(c2ccc(C(C)C)cc(=O)c2O)c2oc(CO)cc(=O)c2O)cc1` (centres undefined), the T/C in [1] is 128%; in assay [9] it was 146%; in [10] it was 152%. The IC50 in [4] turned out to be 0.5 µg/mL (≈ 1.18 µM).

For the molecule `Oc1c(C(c2cccs2)c2ccc3cccnc3c2O)ccc2cccnc12`, the values for the T/C in assay [5], in assay [11] and in [12] were 125%, 108% and 136%, respectively. The molecule further yielded an IC50 in assay [4] of under 0.3 µg/mL.

For `COc1ccc(C(c2ccc3cccnc3c2O)c2oc(CO)cc(=O)c2O)cc1` (centres undefined), the T/C in assay [1] was determined as 120%; in assay [9] it was 138%; in assay [10], 135%. In assay [4], this molecule gave an IC50 of under 0.3 µg/mL.

As for `Oc1c(C2OCCc3ccccc32)ccc2cccnc12` (centres undefined), the T/C result in [6] is “inactive”. Further, the IC50 in assay [4] is 1.3 µg/mL (≈ 4.69 µM).

On to `Oc1c(C(c2ccco2)c2ccc3cccnc3c2O)ccc2cccnc12`, for which the T/C in [5] is 113%; in assay [12], 120%; in [13], 138%. This molecule also returned an IC50 in assay [4] of under 0.3 µg/mL.

(Values after ChEMBL document CHEMBL1123625, “Synthesis and antitumor activity of tropolone derivatives. 6. Structure-activity relationships of antitumor-active tropolone and 8-hydroxyquinoline derivatives” (J Med Chem, 1987).)
